Source: ChEMBL document CHEMBL1122482, “Optical resolution, absolute configuration, and activity of the enantiomers of proxyphylline” (J Med Chem, 1983)

Target: not listed separately
Experiment: Inhibition of human lung high-affinity cAMP phosphodiesterases (0.5-2 uM/L)
In short: (§1)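 Enzyme source was lung cytosol from homogenized unaffected tissue of a patient undergoing total pulmectomy for pulmonary carcinoma. Phosphodiesterase activity was measured essentially by the Thompson and Appleman method. Substrates were cAMP or cGMP at 0.5–2 μmol/L for the high-affinity form and 10–50 μmol/L for the low-affinity form. Inhibitor was added at 0.25–1.0 mmol/L. K_I came from Dixon plots of initial rates.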

Compound	Ki [µM]
C[C@@H](O)Cn1cnc2c1c(=O)n(C)c(=O)n2C [(R)-PROXYPHYLLINE]	500
C[C@H](O)Cn1cnc2c1c(=O)n(C)c(=O)n2C [(S)-PROXYPHYLLINE]	400
CC(O)Cn1cnc2c1c(=O)n(C)c(=O)n2C (centres undefined) [PROXYPHYLLINE]	500

Target: cGMP-specific 3',5'-cyclic phosphodiesterase (Homo sapiens, UniProt O76074)
Experiment: Inhibition of human lung high-affinity cGMP phosphodiesterases (0.5-2 uM/L)
In short: as §1

Compound	Ki [µM]
C[C@@H](O)Cn1cnc2c1c(=O)n(C)c(=O)n2C [(R)-PROXYPHYLLINE]	600
C[C@H](O)Cn1cnc2c1c(=O)n(C)c(=O)n2C [(S)-PROXYPHYLLINE]	600
CC(O)Cn1cnc2c1c(=O)n(C)c(=O)n2C (centres undefined) [PROXYPHYLLINE]	600

Target: cGMP-dependent 3',5'-cyclic phosphodiesterase (Homo sapiens, UniProt O00408)
Sequence (O00408 whole entry): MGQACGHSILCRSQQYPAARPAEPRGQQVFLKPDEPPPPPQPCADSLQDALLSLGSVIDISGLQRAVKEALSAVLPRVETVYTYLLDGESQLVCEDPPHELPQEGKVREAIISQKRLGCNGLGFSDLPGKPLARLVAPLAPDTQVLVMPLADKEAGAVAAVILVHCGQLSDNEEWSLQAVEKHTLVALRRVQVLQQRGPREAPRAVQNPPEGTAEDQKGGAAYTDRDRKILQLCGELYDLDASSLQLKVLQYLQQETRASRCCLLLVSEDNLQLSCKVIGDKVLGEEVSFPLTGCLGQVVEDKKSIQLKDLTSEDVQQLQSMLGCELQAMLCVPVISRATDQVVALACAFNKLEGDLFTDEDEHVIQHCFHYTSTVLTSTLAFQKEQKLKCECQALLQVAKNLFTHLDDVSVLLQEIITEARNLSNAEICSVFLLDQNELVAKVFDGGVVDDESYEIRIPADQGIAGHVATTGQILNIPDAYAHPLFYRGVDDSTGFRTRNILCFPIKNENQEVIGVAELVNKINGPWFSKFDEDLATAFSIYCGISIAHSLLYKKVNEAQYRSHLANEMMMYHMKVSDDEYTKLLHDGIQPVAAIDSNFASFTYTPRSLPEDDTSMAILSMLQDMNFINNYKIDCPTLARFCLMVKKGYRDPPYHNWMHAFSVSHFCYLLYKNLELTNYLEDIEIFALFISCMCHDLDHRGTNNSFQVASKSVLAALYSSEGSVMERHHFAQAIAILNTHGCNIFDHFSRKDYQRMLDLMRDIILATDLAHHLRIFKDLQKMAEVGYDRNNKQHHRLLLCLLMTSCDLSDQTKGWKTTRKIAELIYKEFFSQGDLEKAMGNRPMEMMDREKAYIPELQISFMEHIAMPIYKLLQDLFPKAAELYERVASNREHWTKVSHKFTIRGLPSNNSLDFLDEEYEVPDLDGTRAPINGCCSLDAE
Experiment: Inhibition of human lung low-affinity cGMP phosphodiesterases (10-50 uM/L)
In short: as §1

Compound	Ki [µM]
C[C@@H](O)Cn1cnc2c1c(=O)n(C)c(=O)n2C [(R)-PROXYPHYLLINE]	600
C[C@H](O)Cn1cnc2c1c(=O)n(C)c(=O)n2C [(S)-PROXYPHYLLINE]	700
CC(O)Cn1cnc2c1c(=O)n(C)c(=O)n2C (centres undefined) [PROXYPHYLLINE]	600
